RGS4 pot = RGS4 potentiators or activators, primary screen, cell-based, HEK293 M3R inducible RGS4, calcium flux; carbachol calcium flux Fluo4; stronger effect = lower value; actives 0.92% (n = 310,000); B-score at 10 µM;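 active = B-score of the integrated calcium signal more than 4 SD below the library mean, with starting fluorescence not abnormally high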;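 also: negative B-score means reduced calcium response which marks RGS4 activation or potentiation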
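System: HEK293 FlpIn-TREx cells, stable M3R, doxycycline-inducible RGS4. Timing: overnight RGS4 induction, 30 min dye load 37 °C, 20 min compound RT. Also added: carbachol, ECmax concentration. Measured by: Fluo4 fluorescence kinetic imaging of calcium. Evaluation: integrated calcium ratio converted to B score.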
MrgX1 ag = agonists of human MrgX1 receptor, primary screen, HEK293 cells, Fluo-4 calcium flux; Fluo-4 calcium fluorescence, agonist mode; stronger effect = higher value; B-score at 10 µM; AID 588627, 2011; Mas-related G-protein coupled receptor member X1 (Homo sapiens), Q96LB2; actives 0.44% (n = 310,000);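 active = calcium response B-score plate-corrected fluorescence ratio at least 3 library SD, with starting fluorescence B-score inside 5 SD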
Target sequence (Q96LB2 whole entry, looked up): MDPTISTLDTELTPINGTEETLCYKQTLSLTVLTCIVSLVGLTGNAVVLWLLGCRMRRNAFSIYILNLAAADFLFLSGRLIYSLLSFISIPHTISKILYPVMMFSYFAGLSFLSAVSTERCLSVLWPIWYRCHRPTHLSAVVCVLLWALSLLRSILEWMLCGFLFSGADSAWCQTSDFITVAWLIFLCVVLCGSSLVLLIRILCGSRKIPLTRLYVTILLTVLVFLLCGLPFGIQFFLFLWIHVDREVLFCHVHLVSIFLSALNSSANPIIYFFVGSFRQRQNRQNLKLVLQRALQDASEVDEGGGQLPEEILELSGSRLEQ
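Assay system: stable human MrgX1 HEK293 cell line. Quantity: 15,000 cells per well. Schedule: cells plated overnight, dye loaded 0.5 h 37 °C, 0.5 h room temperature. Detection: Fluo-4 NW calcium-flux fluorescence, kinetic read. Read-out basis: peak-minus-minimum fluorescence over baseline, converted to B scores. Control set: positive and negative control wells on each plate.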
RGS4 inh = RGS4 inhibitors, primary screen, cell-based, HEK293 M3R inducible RGS4, calcium flux. Regulator of G-protein signaling 4 (Homo sapiens), P49798. B-score at 10 µM. Fluo-4 calcium flux; stronger effect = higher value; triggered by carbachol at its EC20. actives 0.45% (n = 310,000);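 active = B-score, a plate-corrected calcium signal, over three deviations above library mean, with baseline fluorescence within five deviations of library mean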;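 also: RGS4 expression induced by doxycycline in cells with stable M3 receptor; B-score is computed from the integrated fluorescence ratio over baseline after carbachol; higher B-score means a larger calcium signal and so more RGS4 inhibition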
Target sequence (P49798 whole entry, looked up): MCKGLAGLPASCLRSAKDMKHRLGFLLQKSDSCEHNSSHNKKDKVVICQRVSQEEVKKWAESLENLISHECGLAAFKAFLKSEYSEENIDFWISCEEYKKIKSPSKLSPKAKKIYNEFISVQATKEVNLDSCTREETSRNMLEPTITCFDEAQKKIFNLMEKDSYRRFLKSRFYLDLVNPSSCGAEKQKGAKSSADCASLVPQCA
MrgX1 antagonist = antagonists of human MrgX1 receptor, primary screen, HEK293 cells, Fluo-4 calcium flux; Mas-related G-protein coupled receptor member X1 (Homo sapiens), Q96LB2; BAM8-22 antagonism; stronger effect = lower value; B-score at 10 µM; actives 1.3% (n = 310,000);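 active = calcium-response B-score plate-corrected more than 3 library SD below zero, starting fluorescence within 5 deviations, no agonist response on first addition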;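 also: peak minus trough fluorescence over baseline after final BAM8-22 challenge near maximal dose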
MrgX1 PAM = positive allosteric modulators of MrgX1, primary screen, HEK293 cells, Fluo-4 calcium flux. Mas-related G-protein coupled receptor member X1 (Homo sapiens), Q96LB2. FDSS; stronger effect = higher value. B-score at 10 µM. actives 0.63% (n = 310,000);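 active = plate-corrected calcium response at least 3 library SD above typical, normal starting fluorescence, not activating the receptor alone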;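 also: compound read alongside a low EC10 to EC30 dose of BAM8-22 agonist; peak minus trough fluorescence over baseline measured at the second addition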
An asterisk follows results filed as active. Most compounds without a hit are left out; they make up all but 3.5% or so of the library.

Results for O=[N+]([O-])c1cnc2ccccc2c1 ?
RGS4 pot: inactive; MrgX1 ag: inactive; RGS4 inh: inactive; MrgX1 antagonist: inactive; MrgX1 PAM: inactive

What do the screens show for `Oc1cc(Br)ccc1C=Nc1ccc(N2CCCCC2)cc1`?
RGS4 pot: inactive; MrgX1 ag: inactive; RGS4 inh: inactive; MrgX1 antagonist: inactive; MrgX1 PAM: inactive

What do the screens show for `O=C1CCC([N+](=O)[O-])C(c2cc3c(cc2Cl)OCO3)N1` (configuration not stated)?
RGS4 pot: inactive; MrgX1 ag: inactive; RGS4 inh: inactive; MrgX1 antagonist: -4.5*; MrgX1 PAM: inactive

Results for COc1ccc(-n2c(-c3ccc(Br)cc3)c[n+]3c2CCC3)cc1 ?
RGS4 pot: -7.2*; MrgX1 ag: inactive; RGS4 inh: inactive; MrgX1 antagonist: inactive; MrgX1 PAM: inactive

What do the screens show for `O=C1NCC(c2ccccc2)C1C(=O)N/N=C\c1ccc(-c2ccc(Cl)c(Cl)c2)o1` (configuration not stated)?
RGS4 pot: inactive; MrgX1 ag: inactive; RGS4 inh: 9*; MrgX1 antagonist: inactive; MrgX1 PAM: inactive

Results for COCCSc1nnc(NC(=O)COc2ccc3c(c2)OCO3)s1 ?
RGS4 pot: inactive; MrgX1 ag: inactive; RGS4 inh: inactive; MrgX1 antagonist: inactive; MrgX1 PAM: inactive

What do the screens show for `CCCOc1cccc(-c2cc(-c3n[nH]c(=S)n3CC)c3ccccc3n2)c1`?
RGS4 pot: -8.5*; MrgX1 ag: inactive; RGS4 inh: inactive; MrgX1 antagonist: inactive; MrgX1 PAM: inactive

Results for Cc1onc(-c2ccccc2)c1C(=O)NC(=S)NNC(=O)c1ccncc1 ?
RGS4 pot: inactive; MrgX1 ag: inactive; RGS4 inh: inactive; MrgX1 antagonist: inactive; MrgX1 PAM: inactive

How did CCOC(=O)C1=C(C)N(CC(C)C)C(=O)/C1=C\c1ccc(OCC(=O)Nc2ccccc2)cc1 do in these assays?
RGS4 pot: -7.1*; MrgX1 ag: inactive; RGS4 inh: inactive; MrgX1 antagonist: inactive; MrgX1 PAM: inactive

How did O=c1c2cc(Br)ccc2nc(-c2ccc([N+](=O)[O-])cc2)n1O do in these assays?
RGS4 pot: inactive; MrgX1 ag: 133*; RGS4 inh: inactive; MrgX1 antagonist: inactive; MrgX1 PAM: inactive

What do the screens show for `COCCN=c1scc(-c2cccs2)n1/N=C/c1ccc(O)c(O)c1O`?
RGS4 pot: inactive; MrgX1 ag: inactive; RGS4 inh: inactive; MrgX1 antagonist: inactive; MrgX1 PAM: 16*

Results for O=C(CCN1CCCCC1)c1ccccc1 ?
RGS4 pot: inactive; MrgX1 ag: inactive; RGS4 inh: inactive; MrgX1 antagonist: inactive; MrgX1 PAM: inactive

How did CC(C)N(CCCNC(=O)c1ccc(CS(=O)(=O)c2c(Cl)cccc2Cl)o1)Cc1ccccc1 do in these assays?
RGS4 pot: -8.6*; MrgX1 ag: inactive; RGS4 inh: inactive; MrgX1 antagonist: inactive; MrgX1 PAM: inactive

How did C[C@H]1c2cccc(O)c2C(O)=C2C(=O)[C@]3(O)C(O)=C(C(N)=O)C(=O)[C@@H](N(C)C)C3[C@@H](O)C21 (some centres not stated) do in these assays?
RGS4 pot: inactive; MrgX1 ag: inactive; RGS4 inh: inactive; MrgX1 antagonist: -6.8*; MrgX1 PAM: inactive

How did O=C(CNS(=O)(=O)c1ccccc1)Nc1ccc(C(F)(F)F)cc1 do in these assays?
RGS4 pot: inactive; MrgX1 ag: inactive; RGS4 inh: inactive; MrgX1 antagonist: inactive; MrgX1 PAM: inactive

How did Cn1c(=O)c(=O)n(C)c2cc(S(=O)(=O)N3CCC(Cc4ccccc4)CC3)ccc21 do in these assays?
RGS4 pot: inactive; MrgX1 ag: inactive; RGS4 inh: inactive; MrgX1 antagonist: inactive; MrgX1 PAM: inactive

Results for Cc1cccc([C@@H]2[C@@H]3C(=O)N(Cc4ccccc4)C(=O)[C@@H]3[C@]3(Cc4ccc(Cl)cc4)C(=O)N(c4ccccc4)C(=O)N23)c1 ?
RGS4 pot: inactive; MrgX1 ag: inactive; RGS4 inh: inactive; MrgX1 antagonist: -6.6*; MrgX1 PAM: inactive

What do the screens show for `CC(NC(=O)COc1cccnc1[N+](=O)[O-])c1ccc(Cl)cc1` (configuration not stated)?
RGS4 pot: -8.1*; MrgX1 ag: inactive; RGS4 inh: inactive; MrgX1 antagonist: inactive; MrgX1 PAM: inactive

Results for CC(NC(=O)/C=C/c1ccco1)c1nc2ccccc2n1Cc1cccc(Cl)c1 (configuration not stated) ?
RGS4 pot: inactive; MrgX1 ag: inactive; RGS4 inh: inactive; MrgX1 antagonist: inactive; MrgX1 PAM: inactive

What do the screens show for `Cn1c(-c2c(N)n(CCCc3ccccc3)c3nc4ccccc4nc23)nc2ccccc21`?
RGS4 pot: inactive; RGS4 inh: inactive

What do the screens show for `O/N=C/c1cc(Br)ccc1OCc1ccccc1F`?
RGS4 pot: inactive; MrgX1 ag: inactive; RGS4 inh: inactive; MrgX1 antagonist: -7.4*; MrgX1 PAM: inactive

Results for CCNc1nc(NCC)nc(SCCOC(=O)Nc2ccccc2)n1 ?
RGS4 pot: inactive; MrgX1 ag: inactive; RGS4 inh: inactive; MrgX1 antagonist: inactive; MrgX1 PAM: 7.7*

What do the screens show for `CSc1ccc(/C=C2/C(=N)N3N=C(CC(=O)N4CCCC4)SC3=NC2=O)cc1`?
RGS4 pot: inactive; MrgX1 ag: 31*; RGS4 inh: inactive; MrgX1 antagonist: inactive; MrgX1 PAM: inactive

What do the screens show for `CC1CC(C)CN(CCCNC(=O)c2cc3c(=O)[nH]c4ccccc4c3n2C)C1` (configuration not stated)?
RGS4 pot: inactive; MrgX1 ag: inactive; RGS4 inh: inactive; MrgX1 antagonist: inactive; MrgX1 PAM: inactive

How did Cc1ccc(-n2nc3c(=O)n(CCCC(=O)NCc4ccccc4Cl)nc(C)c3c2C)cc1 do in these assays?
RGS4 pot: inactive; MrgX1 ag: inactive; RGS4 inh: inactive; MrgX1 antagonist: -6.5*; MrgX1 PAM: inactive

How did CC(=O)Nc1cccc(C(=O)OCC(=O)Nc2c(C)nn(-c3ccccc3)c2C)c1 do in these assays?
RGS4 pot: inactive; MrgX1 ag: inactive; RGS4 inh: inactive; MrgX1 antagonist: inactive; MrgX1 PAM: inactive

How did CC1=CC(=Nc2c(C)n(C)n(-c3ccccc3)c2=O)C=C(C)C1=O do in these assays?
RGS4 pot: inactive; MrgX1 ag: inactive; RGS4 inh: inactive; MrgX1 antagonist: inactive; MrgX1 PAM: inactive
